Data from ChEMBL document CHEMBL4316657, “Sesquiterpenes from an Endophytic Aspergillus flavus” (J Nat Prod, 2019).

How the values were obtained:
HepG2 [1] = assay: Hepatoprotective activity against APAP-induced toxicity in human HepG2 cells assessed as cell survival rate at 10 uM after 48 hrs by MTT assay relative to control; assay type: functional; conditions: HepG2, 48 h, read-out: Survival
In short: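 HepG2 cells were co-treated with compound (10 μM final) and acetaminophen (10 mM final per methods; results text cites 8 mM) for 48 h. Bicyclol served as positive control and DMSO as negative control. MTT (0.5 mg/mL) was added for 4 h at 37 °C, formazan dissolved in DMSO, and A570 read. Survival = mean OD treated / mean OD solvent control.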

A549 = assay: Cytotoxicity against human A549 cells measured after 72 hrs by MTT assay; conditions: A549, 72 h
HCT-116 = assay: Cytotoxicity against human HCT116 cells measured after 72 hrs by MTT assay; conditions: HCT-116, 72 h
BGC-823 = assay: Cytotoxicity against human BGC823 cells measured after 72 hrs by MTT assay; conditions: BGC-823, 72 h
MCF7 = assay: Cytotoxicity against human MCF7 cells measured after 72 hrs by MTT assay; conditions: MCF7, 72 h
HepG2 [2] = assay: Cytotoxicity against human HepG2 cells measured after 72 hrs by MTT assay; conditions: HepG2, 72 h

CC(C)[C@H]1CC[C@H](CO)c2c(O)cc(C(=O)O)cc21
viability at 10 µM (HepG2 [1]): 33.2 to 41.6%

CC(=O)OC/C(=C\[C@@H]1[C@@H](C(C)C)CC[C@@]2(O)COC(=O)[C@@H]12)C(=O)O
viability at 10 µM (HepG2 [1]): 33.2 to 41.6%

COC(=O)c1cc(OC)c2c(c1-c1c(CO)cc(OC)c3c1OCO3)OCO2 [BICYCLOL]
viability at 10 µM (HepG2 [1]): 31.9%

C=C(CC[C@@H](C)[C@H]1CC[C@H]2C3=CC(=O)[C@H]4[C@H](O)[C@@H](O)CC[C@]4(C)[C@H]3CC[C@]12C)C(C)COC (stereo partly drawn)
viability at 10 µM (HepG2 [1]): 33.2 to 41.6% | IC50 (A549): > 10000 nM | IC50 (HCT-116): > 10000 nM | IC50 (BGC-823): > 10000 nM | IC50 (MCF7): 2600 nM | IC50 (HepG2 [2]): > 10000 nM

C=C1CC[C@H](C(C)C)[C@@H](/C=C(\CC(=O)O)C(=O)O)[C@@H]1O
viability at 10 µM (HepG2 [1]): 33.2 to 41.6%

CC(C)[C@H]1CC[C@H](C(=O)O)[C@H]2CCC(C(=O)O)=C[C@@H]21
viability at 10 µM (HepG2 [1]): 33.2 to 41.6%

CC(C)[C@H]1CC[C@@H](CO)c2c(O)cc(C(=O)O)cc21
viability at 10 µM (HepG2 [1]): 33.2 to 41.6%

C=C(C)[C@@]12O[C@@H]1[C@@]1(C)C(=CC2=O)CC[C@@H](O)[C@@H]1C
viability at 10 µM (HepG2 [1]): 33.2 to 41.6%

CC(=O)O[C@H]1C(=O)[C@@]2(C)[C@H]([C@H](OC(=O)c3ccccc3)[C@]3(O)C[C@H](OC(=O)[C@H](O)[C@@H](NC(=O)c4ccccc4)c4ccccc4)C(C)=C1C3(C)C)[C@]1(OC(C)=O)CO[C@@H]1C[C@@H]2O [PACLITAXEL]
IC50 (A549): 13.7 nM | IC50 (HCT-116): 1.8 nM | IC50 (BGC-823): 0.4 nM | IC50 (MCF7): 0.2 nM | IC50 (HepG2 [2]): 1.9 nM
